What was measured:
DENV2 NS2B/NS3 protease = DENV2 NS2B/NS3 protease (Dengue virus type 2, UniProt P14340); experiment: In vitro DENV2 NS2B/NS3 protease assay with fluorogenic peptide substrate; format: biochemical; settings: for inhibition at 50 µM: read-out: inhibition at 50 µmol/L (preliminary screening)
Method in brief: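 Screened at 50 µmol/L; IC50 measured only when inhibition exceeded 10%. DENV2 NS2B-NS3 (0.57 µmol/L) and test compound in DMSO, in Tris–HCl pH 8.5, preincubated 10 min at 37 °C, 200 rpm. […] added, shaken 60 min more; fluorescence read, blank-subtracted. Triplicates, 3 independent experiments, mean±SD; IC50 read graphically from log concentration vs % inhibition.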

DEN2 serine protease = settings: cited from earlier work

Sequence of DENV2 NS2B/NS3 protease (P14340 1476-2093 limits assumed): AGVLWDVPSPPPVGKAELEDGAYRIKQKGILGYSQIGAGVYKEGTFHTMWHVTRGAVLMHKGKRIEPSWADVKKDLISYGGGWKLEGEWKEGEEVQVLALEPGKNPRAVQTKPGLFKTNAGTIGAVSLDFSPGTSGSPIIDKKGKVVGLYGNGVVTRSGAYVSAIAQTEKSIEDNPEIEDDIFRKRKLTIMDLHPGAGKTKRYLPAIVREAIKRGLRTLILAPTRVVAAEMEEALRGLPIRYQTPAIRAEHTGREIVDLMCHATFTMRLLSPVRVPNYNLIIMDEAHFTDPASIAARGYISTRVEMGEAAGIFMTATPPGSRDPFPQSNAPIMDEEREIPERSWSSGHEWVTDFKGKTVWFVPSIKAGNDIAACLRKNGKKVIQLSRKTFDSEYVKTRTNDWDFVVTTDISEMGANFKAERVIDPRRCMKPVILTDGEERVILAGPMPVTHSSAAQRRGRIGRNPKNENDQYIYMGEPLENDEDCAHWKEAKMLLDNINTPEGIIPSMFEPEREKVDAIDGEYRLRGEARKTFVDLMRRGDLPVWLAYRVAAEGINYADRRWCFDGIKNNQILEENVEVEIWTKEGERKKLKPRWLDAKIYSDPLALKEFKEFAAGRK
Sequence of DENV2 NS2B/NS3 protease (P14340 1346-1475 partner limits assumed): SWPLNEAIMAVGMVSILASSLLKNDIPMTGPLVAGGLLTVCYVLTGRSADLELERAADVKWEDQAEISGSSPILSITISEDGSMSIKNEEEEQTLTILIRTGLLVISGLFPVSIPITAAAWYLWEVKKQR

IC50 (DENV2 NS2B/NS3 protease) [µM]	inhibition at 50 µM (DENV2 NS2B/NS3 protease) [%]	SMILES	Ki (DEN2 serine protease) [µM]
15.2 ± 1.1	> 10	O=C1C(=Cc2ccc([N+](=O)[O-])cc2)CN(CC(=O)c2ccc(F)cc2)CC1=Cc1ccc([N+](=O)[O-])cc1 [Compound 4e, 1-(2-(4-Fluorophenyl)-2-oxoethyl)-3,5-bis(4-nitrobenzylidene)piperidin-4-one]	–
–	–	CC(C)=CC[C@@H]1C(C)=CC[C@@H](c2ccccc2)[C@@H]1C(=O)c1c(O)cc(O)cc1O [4-hydroxypanduratin A]	21
57.3 ± 1.3	–	COc1cc(O)c(C(=O)[C@@H]2[C@H](CC=C(C)C)C(C)=CC[C@H]2c2ccccc2)c(O)c1 [Panduratin A, panduratin A, reference compound]	25
16.2 ± 1.3	> 10	COc1ccc(C(=O)CN2CC(=Cc3ccc([N+](=O)[O-])cc3)C(=O)C(=Cc3ccc([N+](=O)[O-])cc3)C2)cc1 [Compound 4j, 1-(2-(4-Methoxyphenyl)-2-oxoethyl)-3,5-bis(4-nitrobenzylidene)piperidin-4-one]	–

Source: PMC5518655 (Acta Pharmaceutica Sinica. B, 2017)
